Experiment [1] concerns MM1.S. Put plainly: Synergistic activity against human MM.1S cells assessed as combination index […] in presence of 2.5 uM UNC1999 […] […] compound addition at 0.125 uM incubated for 48 hrs by MTT assay. It is filed as functional. The method, boiled down:
(§1)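 Cells were exposed to the EZH2/EZH1 inhibitor (UNC1999 or GSK126) for 72 h in total, with the Akt inhibitor added for the last 48 h. Viability was read by MTS assay relative to untreated control cells, in triplicate. The combination index for each dose pair came from isobologram analysis.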

Experiment [2] has as its system MM1.S. Put plainly: Synergistic activity against human MM.1S cells assessed as combination index […] in presence of 2.5 uM UNC1999 […] at 0.5 uM incubated for 48 hrs by […]. It is filed as functional. In a few lines: as §1
Another experiment has as its system NCI-H929. Put plainly: Synergistic activity against human NCI-H929 cells assessed as combination index […] compound addition at 0.25 uM incubated for 48 hrs by […]. It is filed as functional. The method, boiled down: as §1
Experiment [3] has as its system OPM-2/BTZ. Put plainly: Synergistic activity against human OPM-2/BTZ cells assessed as combination index preincubated in presence of 2.5 uM UNC1999 for 72 hrs followed by compound addition at 0.5 uM incubated for 48 hrs by MTT assay. It counts as functional. For orientation: Tetrazolium assays rely on reduction of a dye to a coloured formazan, in cell work by metabolically active cells.

Experiment [4] relates to OPM-2/BTZ. Put plainly: Synergistic activity against human OPM-2/BTZ cells assessed as combination index preincubated in presence of 2.5 uM GSK126 for 72 hrs followed by compound addition at 0.5 uM incubated for 48 hrs by MTT assay. It is filed as functional.
The test system of experiment [5] is OPM-2/BTZ. Put plainly: Upregulation of EZH1 protein expression in human OPM-2/BTZ cells at 0.03 to 3 micromol/L after 48 hrs by Western blot analysis. It counts as functional, cell-based. Particulars: dose 0.03-3 µmol/L. (In general: In western blotting, separated proteins are transferred to a membrane and probed.)

This note sets out measurements from ChEMBL document CHEMBL5647697, “Akt inhibition synergizes with polycomb repressive complex 2 inhibition in the treatment of multiple myeloma” (2019).

The source made the active and inactive calls. The rule behind the calls is not given here.

On to `C[C@]1(O)C[C@@](N)(c2ccc(-c3nc4n(c3-c3ccccc3)COc3ccncc3-4)cc2)C1` [PIFUSERTIB], for which the CI in the experiment with MM1.S [1] came to 0.217; in the experiment on MM1.S [2], 0.277; in the experiment on NCI-H929, 7.428; in the experiment with OPM-2/BTZ [3], 0.499; in the experiment with OPM-2/BTZ [4], 0.296. Besides, in the experiment on OPM-2/BTZ [5], the outcome was Active.
